# Laboratory results from ChEMBL document CHEMBL1255453, “Affinity of ceftaroline and other beta-lactams for penicillin-binding proteins from Staphylococcus aureus and Streptococcus pneumoniae” (Antimicrob Agents Chemother, 2010).
# Columns and labels:
# [1] = Binding affinity to penicillin-resistant Streptococcus pneumoniae 24 PBP1B by competitive binding assay
# Procedure, shortened: (§1)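 Whole pneumococcal cells grown to OD600 0.3 in Todd-Hewitt broth with 0.5% yeast extract, resuspended in 50 mM NaPO4 pH 7.0. Cells (10^8–5 × 10^8 CFU/ml) incubated with β-lactam 10 min at 37°C, then Bocillin FL 10 μg/ml, 15 min at 37°C. SDS-PAGE, 520 nm fluorescence; IC50 = 50% inhibition of Bocillin FL binding; 2 experiments.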
# [2] = Binding affinity to penicillin-resistant Streptococcus pneumoniae 24 PBP3 by competitive binding assay
# Procedure, shortened: (§2)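 Whole pneumococcal cells were grown to OD600 0.3 in Todd-Hewitt broth plus 0.5% yeast extract, then resuspended in 50 mM NaPO4, pH 7.0. Cells at 10^8 to 5 × 10^8 CFU/ml were exposed to β-lactam for 10 min at 37°C, alongside a reference without drug. They were then labeled with 10 μg/ml Bocillin FL for 15 min at 37°C. Proteins were resolved by SDS-PAGE and fluorescence read at 520 nm. IC50 was taken as 50% inhibition of Bocillin FL binding, from 2 experiments.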
# [3] = Binding affinity to penicillin-resistant Streptococcus pneumoniae 2527 PBP2A by competitive binding assay; procedure, shortened: as §2
# [4] = biological target: T1, Penicillin-binding protein 2x (Streptococcus pneumoniae serotype 4 (strain ATCC BAA-334 / TIGR4), UniProt P14677); experiment: Binding affinity to penicillin-resistant Streptococcus pneumoniae 24 PBP2X by competitive binding assay; procedure, shortened: as §2
# T1 sequence (P14677 whole entry, looked up): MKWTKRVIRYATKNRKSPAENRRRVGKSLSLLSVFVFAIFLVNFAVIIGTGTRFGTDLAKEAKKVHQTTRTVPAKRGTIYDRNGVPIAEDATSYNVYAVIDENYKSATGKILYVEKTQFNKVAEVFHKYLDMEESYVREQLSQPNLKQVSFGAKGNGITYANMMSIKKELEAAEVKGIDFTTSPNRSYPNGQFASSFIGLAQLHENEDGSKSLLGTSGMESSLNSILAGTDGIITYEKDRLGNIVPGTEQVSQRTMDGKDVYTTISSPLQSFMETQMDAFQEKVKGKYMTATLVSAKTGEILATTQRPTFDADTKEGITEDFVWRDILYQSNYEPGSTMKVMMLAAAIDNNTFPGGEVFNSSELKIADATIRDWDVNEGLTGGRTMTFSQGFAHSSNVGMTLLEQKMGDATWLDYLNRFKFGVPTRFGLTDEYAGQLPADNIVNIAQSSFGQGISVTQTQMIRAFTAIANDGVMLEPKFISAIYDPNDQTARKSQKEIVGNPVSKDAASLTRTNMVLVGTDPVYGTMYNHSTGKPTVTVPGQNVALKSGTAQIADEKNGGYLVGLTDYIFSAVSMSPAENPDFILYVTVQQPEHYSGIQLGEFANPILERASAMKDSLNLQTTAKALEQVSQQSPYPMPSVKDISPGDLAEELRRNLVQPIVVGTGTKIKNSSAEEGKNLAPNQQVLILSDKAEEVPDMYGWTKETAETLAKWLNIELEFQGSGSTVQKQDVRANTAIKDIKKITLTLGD
# [5] = biological target: T2, Penicillin-binding protein 2B (Streptococcus pneumoniae serotype 4 (strain ATCC BAA-334 / TIGR4), UniProt P0A3M5); experiment: Binding affinity to penicillin-resistant Streptococcus pneumoniae 24 PBP2B by competitive binding assay; procedure, shortened: as §2
# T2 sequence (P0A3M5 whole entry): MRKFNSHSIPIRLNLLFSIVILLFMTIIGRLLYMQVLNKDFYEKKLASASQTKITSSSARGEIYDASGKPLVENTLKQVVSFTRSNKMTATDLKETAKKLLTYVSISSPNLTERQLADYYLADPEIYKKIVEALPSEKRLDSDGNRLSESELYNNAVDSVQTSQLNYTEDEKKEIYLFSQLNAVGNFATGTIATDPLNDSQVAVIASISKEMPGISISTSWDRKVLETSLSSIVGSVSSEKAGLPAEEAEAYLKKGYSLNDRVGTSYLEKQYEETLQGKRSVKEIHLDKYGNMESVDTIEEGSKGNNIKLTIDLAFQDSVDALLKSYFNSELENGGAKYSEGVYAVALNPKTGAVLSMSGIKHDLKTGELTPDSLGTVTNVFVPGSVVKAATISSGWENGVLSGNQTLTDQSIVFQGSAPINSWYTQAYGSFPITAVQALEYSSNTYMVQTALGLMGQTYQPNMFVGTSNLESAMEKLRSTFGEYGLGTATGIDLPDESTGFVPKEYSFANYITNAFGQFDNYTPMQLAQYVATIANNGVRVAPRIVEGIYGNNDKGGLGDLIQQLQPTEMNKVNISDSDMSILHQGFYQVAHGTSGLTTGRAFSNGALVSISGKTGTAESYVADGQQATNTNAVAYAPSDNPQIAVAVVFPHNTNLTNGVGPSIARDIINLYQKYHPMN
# [6] = Binding affinity to penicillin-resistant Streptococcus pneumoniae 3413 PBP1B by competitive binding assay; procedure, shortened: as §2
# [7] = Binding affinity to against penicillin-susceptible Streptococcus pneumoniae 1076 PBP2A by competitive binding assay; procedure, shortened: as §1
# [8] = biological target: T3, Penicillin-binding protein 1A (Streptococcus pneumoniae serotype 4 (strain ATCC BAA-334 / TIGR4), UniProt Q04707); experiment: Binding affinity to penicillin-resistant Streptococcus pneumoniae 24 PBP1A by competitive binding assay; procedure, shortened: as §1
# T3 sequence (Q04707 whole entry): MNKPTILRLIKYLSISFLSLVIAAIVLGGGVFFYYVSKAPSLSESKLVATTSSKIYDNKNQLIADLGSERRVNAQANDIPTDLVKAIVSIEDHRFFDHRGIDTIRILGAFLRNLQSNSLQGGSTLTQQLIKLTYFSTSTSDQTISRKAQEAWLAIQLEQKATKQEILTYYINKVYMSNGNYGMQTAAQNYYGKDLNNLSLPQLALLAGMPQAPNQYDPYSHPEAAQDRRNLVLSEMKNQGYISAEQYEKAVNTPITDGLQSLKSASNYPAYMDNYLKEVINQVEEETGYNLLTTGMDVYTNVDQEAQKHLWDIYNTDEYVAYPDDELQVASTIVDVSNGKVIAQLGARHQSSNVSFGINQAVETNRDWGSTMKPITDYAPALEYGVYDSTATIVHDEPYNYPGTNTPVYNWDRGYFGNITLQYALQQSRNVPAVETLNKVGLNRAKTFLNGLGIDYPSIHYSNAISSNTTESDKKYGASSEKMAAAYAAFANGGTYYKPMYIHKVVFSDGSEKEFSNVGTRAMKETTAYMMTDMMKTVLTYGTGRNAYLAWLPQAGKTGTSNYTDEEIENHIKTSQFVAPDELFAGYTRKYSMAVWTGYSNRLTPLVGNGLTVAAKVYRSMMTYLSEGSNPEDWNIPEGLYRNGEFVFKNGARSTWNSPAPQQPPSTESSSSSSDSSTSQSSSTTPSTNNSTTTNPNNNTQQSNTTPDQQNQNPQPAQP
# [9] = biological target: T2, Penicillin-binding protein 2B; experiment: Binding affinity to against penicillin-susceptible Streptococcus pneumoniae 1076 PBP2B by competitive binding assay; procedure, shortened: as §1
# [10] = Binding affinity to penicillin-resistant Streptococcus pneumoniae 3413 PBP2A by competitive binding assay; procedure, shortened: as §2
# [11] = Binding affinity to penicillin-resistant Streptococcus pneumoniae 24 PBP2A by competitive binding assay; procedure, shortened: as §1
# [12] = biological target: T2, Penicillin-binding protein 2B; experiment: Binding affinity to penicillin-resistant Streptococcus pneumoniae 3413 PBP2B by competitive binding assay; procedure, shortened: as §2
# [13] = biological target: T3, Penicillin-binding protein 1A; experiment: Binding affinity to penicillin-resistant Streptococcus pneumoniae 2527 PBP1A by competitive binding assay; procedure, shortened: as §2
# [14] = Binding affinity to against penicillin-susceptible Streptococcus pneumoniae 1076 PBP1B by competitive binding assay; procedure, shortened: as §1
# [15] = Binding affinity to against penicillin-susceptible Streptococcus pneumoniae 1076 PBP3 by competitive binding assay; procedure, shortened: as §1
# [16] = biological target: T1, Penicillin-binding protein 2x; experiment: Binding affinity to penicillin-resistant Streptococcus pneumoniae 3413 PBP2X by competitive binding assay; procedure, shortened: as §2
# [17] = Binding affinity to penicillin-resistant Streptococcus pneumoniae 3413 PBP3 by competitive binding assay; procedure, shortened: as §2
Structure (SMILES),IC50 [1],IC50 [2],IC50 [3],IC50 [4],IC50 [5],IC50 [6],IC50 [7],IC50 [8],IC50 [9],IC50 [10],IC50 [11],IC50 [12],IC50 [13],IC50 [14],IC50 [15],IC50 [16],IC50 [17]
CO/N=C(\C(=O)N[C@@H]1C(=O)N2C(C(=O)O)=C(COC(C)=O)CS[C@H]12)c1csc(N)n1 [CEFOTAXIME],8 µg/mL,0.1 µg/mL,0.25 µg/mL,2.2 µM,35.1 µM,4 µg/mL,0.25 µg/mL,0.274 µM,> 70.3 µM,0.25 µg/mL,0.5 µg/mL,35.1 µM,0.549 µM,0.25 µg/mL,0.1 µg/mL,8.78 µM,0.1 µg/mL
CO/N=C(\C(=O)N[C@@H]1C(=O)N2C(C(=O)O)=C(CSc3nc(=O)c(O)nn3C)CS[C@H]12)c1csc(N)n1 [CEFTRIAXONE],1 µg/mL,0.25 µg/mL,0.25 µg/mL,1.8 µM,28.9 µM,4 µg/mL,0.25 µg/mL,0.451 µM,> 57.7 µM,1 µg/mL,1 µg/mL,28.9 µM,0.451 µM,0.1 µg/mL,0.1 µg/mL,7.21 µM,0.25 µg/mL
